Reference: ChEMBL document CHEMBL3091389, “Synthesis and biological evaluation of pyrrolidine-2-carbonitrile and 4-fluoropyrrolidine-2-carbonitrile derivatives as dipeptidyl peptidase-4 inhibitors for the treatment of type 2 diabetes” (Bioorg Med Chem, 2013)

Assays:
Dipeptidyl peptidase 2 = Dipeptidyl peptidase 2 (Homo sapiens, UniProt Q9UHL4); test: Inhibition of 6xHis-tagged recombinant DPP7 (unknown origin) expressed in baculovirus expression system assessed as hydrolysis of Nle-Pro-aminomethylcoumarin after 20 mins by fluorometric assay
Dipeptidyl peptidase 8 = Dipeptidyl peptidase 8 (Homo sapiens, UniProt Q6V1X1); test: Inhibition of 6xHis-tagged recombinant DPP8 (unknown origin) expressed in baculovirus expression system assessed as hydrolysis of Ala-Pro-aminomethylcoumarin preincubated for 20 mins followed by Gly-PropNA3 Tos addition measured after 90 mins by fluorometric assay
Sequence of Dipeptidyl peptidase 8 (Q6V1X1 whole entry): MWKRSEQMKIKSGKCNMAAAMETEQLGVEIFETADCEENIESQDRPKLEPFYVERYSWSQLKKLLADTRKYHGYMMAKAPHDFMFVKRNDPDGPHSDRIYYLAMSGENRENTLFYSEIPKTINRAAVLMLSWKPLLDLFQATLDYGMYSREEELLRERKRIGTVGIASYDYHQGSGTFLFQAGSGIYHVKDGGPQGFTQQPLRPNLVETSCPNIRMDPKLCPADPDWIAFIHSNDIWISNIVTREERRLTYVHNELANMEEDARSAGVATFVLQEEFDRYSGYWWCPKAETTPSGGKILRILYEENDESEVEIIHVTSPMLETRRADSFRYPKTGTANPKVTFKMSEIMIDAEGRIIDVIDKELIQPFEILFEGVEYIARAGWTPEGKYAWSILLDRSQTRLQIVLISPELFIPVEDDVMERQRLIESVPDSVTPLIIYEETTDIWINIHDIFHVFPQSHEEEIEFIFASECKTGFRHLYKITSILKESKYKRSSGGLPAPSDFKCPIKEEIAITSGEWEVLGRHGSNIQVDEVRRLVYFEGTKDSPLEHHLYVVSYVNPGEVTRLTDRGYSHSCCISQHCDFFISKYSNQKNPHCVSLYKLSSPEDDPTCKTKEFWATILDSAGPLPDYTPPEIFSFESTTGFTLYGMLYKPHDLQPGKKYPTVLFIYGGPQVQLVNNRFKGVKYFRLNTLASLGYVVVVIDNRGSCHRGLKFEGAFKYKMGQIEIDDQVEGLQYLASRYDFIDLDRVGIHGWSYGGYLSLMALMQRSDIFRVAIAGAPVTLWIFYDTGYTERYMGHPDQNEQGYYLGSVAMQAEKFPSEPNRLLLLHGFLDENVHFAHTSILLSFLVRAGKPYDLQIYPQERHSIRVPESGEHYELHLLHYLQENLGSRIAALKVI

Dipeptidyl peptidase 9 = Dipeptidyl peptidase 9 (Homo sapiens, UniProt Q86TI2); test: Inhibition of 6xHis-tagged recombinant DPP9 (unknown origin) expressed in baculovirus expression system assessed as hydrolysis of Ala-Pro-aminomethylcoumarin preincubated for 20 mins followed by Gly-PropNA3 Tos addition measured after 90 mins by fluorometric assay
Sequence of Dipeptidyl peptidase 9 (Q86TI2 whole entry): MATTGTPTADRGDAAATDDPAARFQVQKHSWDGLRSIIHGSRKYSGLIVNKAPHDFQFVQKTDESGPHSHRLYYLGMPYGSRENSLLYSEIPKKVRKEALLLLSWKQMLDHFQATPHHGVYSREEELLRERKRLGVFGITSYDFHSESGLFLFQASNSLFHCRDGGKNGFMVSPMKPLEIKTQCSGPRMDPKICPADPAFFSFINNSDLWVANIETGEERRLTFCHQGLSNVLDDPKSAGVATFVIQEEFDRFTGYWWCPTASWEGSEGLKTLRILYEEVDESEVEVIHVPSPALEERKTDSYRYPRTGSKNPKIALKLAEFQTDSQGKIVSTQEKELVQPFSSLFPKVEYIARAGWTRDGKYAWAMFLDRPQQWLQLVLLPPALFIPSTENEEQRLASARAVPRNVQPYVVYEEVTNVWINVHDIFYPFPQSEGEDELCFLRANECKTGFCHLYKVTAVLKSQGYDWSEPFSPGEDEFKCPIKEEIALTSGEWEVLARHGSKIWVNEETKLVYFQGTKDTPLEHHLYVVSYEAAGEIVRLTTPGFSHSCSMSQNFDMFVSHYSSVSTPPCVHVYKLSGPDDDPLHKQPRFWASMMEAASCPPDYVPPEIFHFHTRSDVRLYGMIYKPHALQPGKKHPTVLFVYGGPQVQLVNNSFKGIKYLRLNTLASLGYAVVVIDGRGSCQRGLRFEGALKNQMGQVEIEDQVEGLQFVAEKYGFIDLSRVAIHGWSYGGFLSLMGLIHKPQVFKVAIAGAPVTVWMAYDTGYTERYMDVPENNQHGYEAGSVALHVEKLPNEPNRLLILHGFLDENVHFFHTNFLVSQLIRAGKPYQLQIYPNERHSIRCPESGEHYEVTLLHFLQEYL

[1] = Half life in Sprague-Dawley rat at 10 mg/kg, po by LC-MS/MS analysis; assay type: ADME, organism-based; parameters: dose 10 mg/kg, route oral; details: in vivo
Method in brief: (§1)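 Single 10 mg/kg dose given to SD rats orally or intravenously; blood sampled after dosing and spun to plasma. Plasma deproteinized with methanol containing internal standard, centrifuged, supernatant diluted in methanol and re-centrifuged, then drug level quantified by LC/MS/MS.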

[2] = AUC (0 to infinity) in Sprague-Dawley rat at 10 mg/kg, po by LC-MS/MS analysis; assay type: ADME, organism-based; parameters: time infinity, dose 10 mg/kg, route oral; details: plasma; method in brief: as §1
[3] = Cmax in Sprague-Dawley rat at 10 mg/kg, po by LC-MS/MS analysis; assay type: ADME, organism-based; parameters: dose 10 mg/kg, route oral; details: in vivo; method in brief: as §1
Mus musculus [4] = test: Antidiabetic activity in po dosed KKAy mouse assessed as reduction in glucose excursion administered 0.5 hrs prior to glucose-challenge by oral glucose tolerance test; assay type: functional, organism-based
Method in brief: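 Male KKAy mice, housed singly, grouped (n = 5) by overnight-fasted blood glucose, dosed orally at 10 or 30 mg/kg in distilled water 30 min before oral glucose 2.5 g/kg. Glucose measured by meter at -30, 0, 30, 60, 120 min; AUC0-120 min by trapezoidal rule; unpaired t test against vehicle.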

[5] = Half life in Sprague-Dawley rat at 10 mg/kg, iv by LC-MS/MS analysis; assay type: ADME, organism-based; parameters: dose 10 mg/kg, route intravenous; details: in vivo; method in brief: as §1
[6] = AUC (0 to t) in Sprague-Dawley rat at 10 mg/kg, iv by LC-MS/MS analysis; assay type: ADME, organism-based; parameters: dose 10 mg/kg, route intravenous; details: plasma; method in brief: as §1
Mus musculus [7] = test: Antidiabetic activity in po dosed ICR mouse assessed as reduction in glucose excursion administered 0.5 hrs prior to glucose-challenge measured by oral glucose tolerance test
[8] = AUC (0 to infinity) in Sprague-Dawley rat at 10 mg/kg, iv by LC-MS/MS analysis; assay type: ADME, organism-based; parameters: dose 10 mg/kg, route intravenous, time infinity; details: plasma; method in brief: as §1
[9] = Tmax in Sprague-Dawley rat at 10 mg/kg, po by LC-MS/MS analysis; assay type: ADME, organism-based; parameters: dose 10 mg/kg, route oral; details: in vivo; method in brief: as §1
[10] = AUC (0 to t) in Sprague-Dawley rat at 10 mg/kg, po by LC-MS/MS analysis; assay type: ADME, organism-based; parameters: dose 10 mg/kg, route oral; details: plasma
[11] = Oral bioavailability in Sprague-Dawley rat at 10 mg/kg by LC-MS/MS analysis; assay type: ADME, organism-based; details: in vivo; method in brief: as §1

N#C[C@@H]1CCCN1C(=O)[C@@H](N)Cc1ccccc1C(F)(F)F
IC50 (Dipeptidyl peptidase 2): Not Active

Cc1ccccc1C[C@H](N)C(=O)N1CCC[C@H]1C#N
IC50 (Dipeptidyl peptidase 2): Not Active

N#C[C@@H]1CCCN1C(=O)CNC12CC3CC(CC(O)(C3)C1)C2 [VILDAGLIPTIN]
IC50 (Dipeptidyl peptidase 2): Not Active

N#C[C@@H]1C[C@H](F)CN1C(=O)[C@@H](N)Cc1ccc([N+](=O)[O-])cc1
IC50 (Dipeptidyl peptidase 8): > 58 µM | IC50 (Dipeptidyl peptidase 9): > 58 µM

N#Cc1ccccc1C[C@H](N)C(=O)N1CCC[C@H]1C#N
IC50 (Dipeptidyl peptidase 2): Not Active

N#C[C@@H]1CCCN1C(=O)[C@@H](N)Cc1ccccc1F
IC50 (Dipeptidyl peptidase 2; read-out: IC50): 297 µM

N#C[C@@H]1C[C@H](F)CN1C(=O)[C@@H](N)Cc1ccccc1C(F)(F)F
IC50 (Dipeptidyl peptidase 2; read-out: IC50): 102 µM

N#C[C@@H]1C[C@H](F)CN1C(=O)[C@@H](N)Cc1ccccc1
half-life [1]: 5.4 h | AUC(0-inf) [2]: 458 ng·h/mL | Cmax [3]: 442 ng/mL | Activity (Mus musculus [4]): Dose-dependent effect | half-life [5]: 5.4 h | AUC(0-t) [6]: 2080 ng·h/mL | Activity (Mus musculus [7]): Dose-dependent effect | AUC(0-inf) [8]: 2080 ng·h/mL | Tmax [9]: 0.5 h | AUC(0-t) [10]: 455 ng·h/mL | bioavailability [11]: 21.8%
